{
  "source": "ChEMBL document CHEMBL4007417",
  "about": "“Target Elucidation by Cocrystal Structures of NADH-Ubiquinone Oxidoreductase of Plasmodium falciparum (PfNDH2) with Small Molecule To Eliminate Drug-Resistant Malaria” (J Med Chem, 2017)",
  "key": {"[1]": {"test_system": "Plasmodium yoelii", "assay": "Antimalarial activity against Plasmodium yoelii YM infected in BALB/c mouse assessed as time duration for parasite cure at 10 mg/kg, sc administered QD for 4 days starting at 96 hrs post infection by Giemsa-staining based microscopic analysis", "assay_type": "functional", "method_in_brief": "(§1)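 P. yoelii-infected mice, n=3 per group. Subcutaneous injection once daily for 4 days starting at 96 h post infection. Parasitemia followed on blood-smear microscopy, with inhibition measured at 24 h post treatment. Cure time taken as the minimum period to cure all mice; survival recorded at 40 days. DMSO controls included.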"}, "[2]": {"test_system": "Plasmodium yoelii", "assay": "Antimalarial activity against Plasmodium yoelii YM infected in BALB/c mouse assessed as mouse survival at 5 mg/kg, sc administered QD for 4 days starting at 2 hrs post infection by Giemsa-staining based microscopic analysis", "assay_type": "functional", "method_in_brief": "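Mice inoculated with 1×106 P. yoelii parasites, then dosed subcutaneously once daily for 4 days starting 2 h post infection. Parasitemia followed by microscopy of blood smears. Survival scored at 40 days post infection in groups of n=3 mice. DMSO-only controls.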"}, "[3]": {"test_system": "Plasmodium yoelii", "assay": "Antimalarial activity against Plasmodium yoelii YM infected in BALB/c mouse assessed as parasite growth inhibition at 10 mg/kg, sc administered QD for 4 days starting at 96 hrs post infection by Giemsa-staining based microscopic analysis", "assay_type": "functional", "conditions": "read-out: GI", "method_in_brief": "as §1"}, "[4]": {"test_system": "Plasmodium yoelii", "assay": "Antimalarial activity against Plasmodium yoelii YM infected in BALB/c mouse assessed as mouse survival at 30 mg/kg, sc administered BID for 4 days starting at 96 hrs post infection, 8 hrs apart by Giemsa-staining based microscopic analysis", "assay_type": "functional", "method_in_brief": "(§2)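 Mice inoculated with 1×106 P. yoelii parasites. Subcutaneous dosing for 4 days starting 96 h post infection, given once daily or twice daily 8 h apart. Parasitemia followed on Giemsa-stained blood smears. Survival recorded at 40 days post infection; groups of n=3. DMSO-only mice served as untreated controls.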"}, "[5]": {"test_system": "Plasmodium yoelii", "assay": "Antimalarial activity against Plasmodium yoelii YM infected in BALB/c mouse assessed as time duration for parasite cure at 5 mg/kg, sc administered QD for 4 days starting at 2 hrs post infection by Giemsa-staining based microscopic analysis", "assay_type": "functional", "method_in_brief": "(§3)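 P. yoelii-infected mice, n=3 per group. Subcutaneous injection once daily for 4 days starting at 2 h post infection. Growth inhibition determined at 24 h post treatment by blood-smear microscopy. Cure time taken as the minimum period to cure all mice in the group.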"}, "[6]": {"test_system": "Plasmodium yoelii", "assay": "Antimalarial activity against Plasmodium yoelii YM infected in BALB/c mouse assessed as time duration for parasite cure at 90 mg/kg, sc administered BID for 4 days starting at 96 hrs post infection, 8 hrs apart by Giemsa-staining based microscopic analysis", "assay_type": "functional", "method_in_brief": "(§4)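 P. yoelii-infected mice, n=3 per group. Subcutaneous injection twice daily, 8 h apart, for 4 days starting at 96 h post infection. Growth inhibition read from blood smears at 24 h post treatment. Cure time taken as the minimum period to cure all mice in the group. DMSO controls included.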"}, "[7]": {"test_system": "Plasmodium yoelii", "assay": "Antimalarial activity against Plasmodium yoelii YM infected in BALB/c mouse assessed as time duration for parasite cure at 10 mg/kg, sc administered BID for 4 days starting at 96 hrs post infection, 8 hrs apart by Giemsa-staining based microscopic analysis", "assay_type": "functional", "method_in_brief": "as §4"}, "[8]": {"test_system": "Plasmodium yoelii", "assay": "Antimalarial activity against Plasmodium yoelii YM infected in BALB/c mouse assessed as parasite growth inhibition at 90 mg/kg, sc administered BID for 4 days starting at 96 hrs post infection, 8 hrs apart by Giemsa-staining based microscopic analysis", "assay_type": "functional", "conditions": "read-out: GI", "method_in_brief": "as §4"}, "[9]": {"test_system": "Plasmodium yoelii", "assay": "Antimalarial activity against Plasmodium yoelii YM infected in BALB/c mouse assessed as mouse survival at 10 mg/kg, sc administered BID for 4 days starting at 96 hrs post infection, 8 hrs apart by Giemsa-staining based microscopic analysis", "assay_type": "functional", "method_in_brief": "as §2"}, "[10]": {"test_system": "Plasmodium yoelii", "assay": "Antimalarial activity against Plasmodium yoelii YM infected in BALB/c mouse assessed as parasite growth inhibition at 5 mg/kg, sc administered QD for 4 days starting at 2 hrs post infection by Giemsa-staining based microscopic analysis", "assay_type": "functional", "conditions": "read-out: GI", "method_in_brief": "as §3"}, "[11]": {"test_system": "Plasmodium yoelii", "assay": "Antimalarial activity against Plasmodium yoelii YM infected in BALB/c mouse assessed as parasite growth inhibition at 10 mg/kg, sc administered BID for 4 days starting at 96 hrs post infection, 8 hrs apart by Giemsa-staining based microscopic analysis", "assay_type": "functional", "conditions": "read-out: GI", "method_in_brief": "as §4"}, "[12]": {"test_system": "Plasmodium yoelii", "assay": "Antimalarial activity against Plasmodium yoelii YM infected in BALB/c mouse assessed as mouse survival at 90 mg/kg, sc administered BID for 4 days starting at 96 hrs post infection, 8 hrs apart by Giemsa-staining based microscopic analysis", "assay_type": "functional", "method_in_brief": "as §2"}, "[13]": {"test_system": "Plasmodium yoelii", "assay": "Antimalarial activity against Plasmodium yoelii YM infected in BALB/c mouse assessed as parasite growth inhibition at 30 mg/kg, sc administered BID for 4 days starting at 96 hrs post infection, 8 hrs apart by Giemsa-staining based microscopic analysis", "assay_type": "functional", "conditions": "read-out: GI", "method_in_brief": "as §4"}, "[14]": {"test_system": "Plasmodium yoelii", "assay": "Antimalarial activity against Plasmodium yoelii YM infected in BALB/c mouse assessed as mouse survival at 10 mg/kg, sc administered QD for 4 days starting at 96 hrs post infection by Giemsa-staining based microscopic analysis", "assay_type": "functional", "method_in_brief": "as §2"}, "[15]": {"test_system": "Plasmodium yoelii", "assay": "Antimalarial activity against Plasmodium yoelii YM infected in BALB/c mouse assessed as parasite cure level at 10 to 90 mg/kg, ip administered on days 1 post infection by Giemsa-stained microscopic analysis", "assay_type": "functional, organism-based", "method_in_brief": "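Mice (groups of three) inoculated with 1×10^6 P. yoelii parasites. Single intraperitoneal dose of 10, 30 or 90 mg/kg given 24 h after inoculation. DMSO-only untreated group included. Outcome followed by blood-smear microscopy for cure, with survival scored at 40 days post infection.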"}, "[16]": {"test_system": "Plasmodium yoelii", "assay": "Antimalarial activity against Plasmodium yoelii YM infected in BALB/c mouse assessed as time duration for parasite cure at 30 mg/kg, sc administered BID for 4 days starting at 96 hrs post infection, 8 hrs apart by Giemsa-staining based microscopic analysis", "assay_type": "functional", "method_in_brief": "as §4"}},
  "note": "Active and inactive are the calls of the source. The rule behind the calls is not given here.",
  "data": [
    {"smiles": "CCc1nc(N)nc(N)c1-c1ccc(Cl)cc1", "note": "[PYRIMETHAMINE]", "values": [
      {"measurement": "Time", "setting": "[1]", "result": 17, "unit": "days"},
      {"measurement": "survival at 5 mg/kg", "setting": "[2]", "result": 100, "unit": "%"},
      {"measurement": "inhibition in vivo at 10 mg/kg", "setting": "[3]", "result": 98.4, "unit": "%"},
      {"measurement": "survival at 30 mg/kg", "setting": "[4]", "result": 100, "unit": "%"},
      {"measurement": "Time", "setting": "[5]", "result": 30, "unit": "days"},
      {"measurement": "Time", "setting": "[6]", "result": 4, "unit": "days"},
      {"measurement": "Time", "setting": "[7]", "result": 4, "unit": "days"},
      {"measurement": "inhibition in vivo at 90 mg/kg", "setting": "[8]", "result": 100, "unit": "%"},
      {"measurement": "survival at 10 mg/kg", "setting": "[9]", "result": 100, "unit": "%"},
      {"measurement": "inhibition in vivo at 5 mg/kg", "setting": "[10]", "result": 100, "unit": "%"},
      {"measurement": "inhibition in vivo at 10 mg/kg", "setting": "[11]", "result": 100, "unit": "%"},
      {"measurement": "survival at 90 mg/kg", "setting": "[12]", "result": 100, "unit": "%"},
      {"measurement": "inhibition in vivo at 30 mg/kg", "setting": "[13]", "result": 100, "unit": "%"},
      {"measurement": "survival at 10 mg/kg", "setting": "[14]", "result": 100, "unit": "%"},
      {"measurement": "Activity", "setting": "[15]", "result": "Active"},
      {"measurement": "Time", "setting": "[16]", "result": 4, "unit": "days"}
    ]}
  ]
}
